Reference: ChEMBL document CHEMBL1139894, “Withanolides with phytotoxic activity from Jaborosa caulescens var. caulescens and J. caulescens var. bipinnatifida 1” (2007)

Columns and labels:
Type in all cases: functional
[1] = test system: Avena sativa; experiment: Phytotoxic activity against Avena sativa assessed as radicle length elongation at 400 ppm
Summary of the method: (§1)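 Radicle length of treated seedlings was compared with untreated controls and reported as the percentage difference from the control, which is set to zero. Negative values mean inhibition and positive values mean stimulation. Germination and root length were also compared between treated and control seeds using Student's t-test (p < 0.05).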

[2] = test system: Avena sativa; experiment: Phytotoxic activity against Avena sativa assessed as radicle length elongation at 15 ppm; summary of the method: as §1
[3] = test system: Lactuca sativa; experiment: Phytotoxic activity against Latuca sativa assessed as radicle length elongation at 15 ppm; summary of the method: as §1
[4] = test system: Avena sativa; experiment: Phytotoxic activity against Avena sativa assessed as radicle length elongation at 150 ppm; summary of the method: as §1
[5] = test system: Lactuca sativa; experiment: Phytotoxic activity against Latuca sativa assessed as radicle length elongation at 400 ppm; summary of the method: as §1
[6] = test system: Lactuca sativa; experiment: Phytotoxic activity against Latuca sativa assessed as radicle length elongation at 150 ppm; summary of the method: as §1

## CCO[C@@]12C[C@H]3[C@@H](C[C@@H](O)[C@@]4(Cl)CC=CC(=O)[C@]34C)[C@@H]3CC[C@@](O)([C@H](C)[C@@H]([C@@H]4OC(=O)C(C)=C4C)O1)[C@]32C [12-O-ETHYLJABOROSALACTONE 42]
[1]
  Activity: -32.2%
[2]
  Activity: 3.5%
[3]
  Activity: 2.7%
[4]
  Activity: -11.2%
[5]
  Activity: -65.1%
[6]
  Activity: -25.7%

## CO[C@@]12C[C@H]3[C@@H](C[C@H]4O[C@]45CC=CC(=O)[C@]35C)[C@@H]3CC[C@@](O)([C@@H]([C@H]4CC(C)=C(C)C(=O)O4)CO1)[C@]32C [12-O-METHYLJABOROSALACTONE 38]
[1]
  Activity: -24.5%
[2]
  Activity: 15.3%
[3]
  Activity: -8.7%
[4]
  Activity: 1.5%
[5]
  Activity: -74.7%
[6]
  Activity: -22.7%

## CC1=C(C)C(=O)O[C@@H]([C@H]2CO[C@@]3(O)C[C@H]4[C@@H](C[C@H]5O[C@]56CC=CC(=O)[C@]46C)[C@@H]4CC[C@]2(O)[C@]43C)C1 [JABOROSALACTONE]
[1]
  Activity: -36.5%
[2]
  Activity: -13.9%
[3]
  Activity: -1.6%
[4]
  Activity: 2.4%
[5]
  Activity: -58.6%
[6]
  Activity: -46.2%

## CC1=C(C)[C@H]([C@H]2O[C@@]3(O)C[C@H]4[C@@H](C[C@@H](O)[C@@]5(O)CC=CC(=O)[C@]45C)[C@@H]4CC[C@@](O)([C@@H]2C)[C@]43C)OC1=O [JABOROTETROL]
[1]
  Activity: -5.9%
[2]
  Activity: -10.2%
[3]
  Activity: -3.9%
[4]
  Activity: 2.7%
[5]
  Activity: -4%
[6]
  Activity: -5.5%

## CC1=C(C)[C@H]([C@H]2O[C@@]3(O)C[C@H]4[C@@H](C[C@H]5O[C@]56CC=CC(=O)[C@]46C)[C@@H]4CC[C@@](O)([C@@H]2C)[C@]43C)OC1=O [TRECHONOLIDE A]
[1]
  Activity: 4%
[2]
  Activity: 2.5%
[3]
  Activity: 3.7%
[4]
  Activity: -11.7%
[5]
  Activity: 2.5%
[6]
  Activity: -8.4%
